# Reference: ChEMBL document CHEMBL1135723, “New type of metalloproteinase inhibitor: design and synthesis of new phosphonamide-based hydroxamic acids” (J Med Chem, 2002)
# Columns and labels:
# Interstitial collagenase = target: T1, Interstitial collagenase (Homo sapiens, UniProt P03956); assay: Inhibitory activity against matrix metalloprotease-1 (MMP-1)(recombinant human collagenase-1).
# T1 sequence (P03956 whole entry): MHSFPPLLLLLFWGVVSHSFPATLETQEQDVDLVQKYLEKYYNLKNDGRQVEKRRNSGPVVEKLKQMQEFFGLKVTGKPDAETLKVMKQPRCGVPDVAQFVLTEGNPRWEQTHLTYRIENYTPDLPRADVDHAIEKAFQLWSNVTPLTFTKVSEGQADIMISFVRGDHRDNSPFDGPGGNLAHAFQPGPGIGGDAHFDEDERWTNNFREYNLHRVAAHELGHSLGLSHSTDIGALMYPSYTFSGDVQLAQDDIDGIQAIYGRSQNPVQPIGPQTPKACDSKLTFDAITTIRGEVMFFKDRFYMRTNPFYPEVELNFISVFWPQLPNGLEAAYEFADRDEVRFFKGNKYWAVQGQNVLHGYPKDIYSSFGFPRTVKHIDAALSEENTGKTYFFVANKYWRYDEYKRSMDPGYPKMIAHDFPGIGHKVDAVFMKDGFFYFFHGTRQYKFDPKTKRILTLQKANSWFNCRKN
# Stromelysin-1 = Stromelysin-1 (Homo sapiens, UniProt P08254); assay: Inhibitory activity against matrix metalloprotease-3 (MMP-3)(stromelysin-1).
# Chain of Stromelysin-1 (P08254 whole entry): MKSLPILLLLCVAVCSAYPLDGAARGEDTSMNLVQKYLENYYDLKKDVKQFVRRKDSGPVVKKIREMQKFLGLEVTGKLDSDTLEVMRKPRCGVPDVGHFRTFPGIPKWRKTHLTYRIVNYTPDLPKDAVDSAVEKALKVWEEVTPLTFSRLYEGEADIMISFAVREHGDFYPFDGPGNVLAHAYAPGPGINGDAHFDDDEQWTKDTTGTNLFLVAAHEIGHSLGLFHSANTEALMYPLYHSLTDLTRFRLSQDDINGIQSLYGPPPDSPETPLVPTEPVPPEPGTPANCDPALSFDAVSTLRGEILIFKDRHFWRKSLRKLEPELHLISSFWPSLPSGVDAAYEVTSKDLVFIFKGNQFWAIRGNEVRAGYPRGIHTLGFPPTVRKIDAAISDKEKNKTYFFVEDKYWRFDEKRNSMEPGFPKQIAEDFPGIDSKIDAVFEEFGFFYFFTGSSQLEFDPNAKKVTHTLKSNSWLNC
# Outline: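 Recombinant human MMP-3 activated with 1 mM p-aminophenylmercuric acetate, 1 h, 37 °C. Compound in 50 mM Tris, 150 mM NaCl, 10 mM CaCl2, 0.05% Brij-35, pH 7.5, preincubated with enzyme 10 min at 37 °C. Fluorescence-quenched peptide substrate added, 2 h at 37 °C; Ex/Em 320/405 nm. Ki from percent inhibition and substrate Km.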
# [1] = target: Matrix metalloproteinase-9 (Homo sapiens, UniProt P14780); assay: Inhibitory activity against matrix metalloprotease-9 (MMP-9)(gelatinase-B).
# Chain of Matrix metalloproteinase-9 (P14780 whole entry, the tested form may be a part): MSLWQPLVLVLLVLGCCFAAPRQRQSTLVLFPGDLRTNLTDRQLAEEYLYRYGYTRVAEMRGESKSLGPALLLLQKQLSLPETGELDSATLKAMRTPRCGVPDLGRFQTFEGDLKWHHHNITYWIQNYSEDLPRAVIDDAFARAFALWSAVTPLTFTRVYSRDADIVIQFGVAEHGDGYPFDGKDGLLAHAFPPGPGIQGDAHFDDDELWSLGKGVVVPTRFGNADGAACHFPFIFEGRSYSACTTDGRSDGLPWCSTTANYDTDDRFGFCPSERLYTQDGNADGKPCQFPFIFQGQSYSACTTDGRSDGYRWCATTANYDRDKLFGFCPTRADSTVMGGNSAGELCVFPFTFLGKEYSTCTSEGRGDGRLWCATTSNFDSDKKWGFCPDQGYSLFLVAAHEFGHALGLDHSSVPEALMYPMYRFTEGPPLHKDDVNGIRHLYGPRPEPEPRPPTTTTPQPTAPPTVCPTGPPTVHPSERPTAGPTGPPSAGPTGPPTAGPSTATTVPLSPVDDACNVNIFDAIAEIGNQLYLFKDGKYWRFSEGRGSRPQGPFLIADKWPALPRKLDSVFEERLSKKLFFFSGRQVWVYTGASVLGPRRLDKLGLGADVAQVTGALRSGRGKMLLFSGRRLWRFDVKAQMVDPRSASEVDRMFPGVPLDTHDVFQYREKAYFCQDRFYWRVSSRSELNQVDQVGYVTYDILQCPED
# [2] = target: Disintegrin and metalloproteinase domain-containing protein 17 (Homo sapiens, UniProt P78536); assay: Inhibitory activity against tumor necrosis factor alpha converting enzyme (TACE) from human acute monocytic leukemia cell line.
# Chain of Disintegrin and metalloproteinase domain-containing protein 17 (P78536 whole entry, the tested form may be a part): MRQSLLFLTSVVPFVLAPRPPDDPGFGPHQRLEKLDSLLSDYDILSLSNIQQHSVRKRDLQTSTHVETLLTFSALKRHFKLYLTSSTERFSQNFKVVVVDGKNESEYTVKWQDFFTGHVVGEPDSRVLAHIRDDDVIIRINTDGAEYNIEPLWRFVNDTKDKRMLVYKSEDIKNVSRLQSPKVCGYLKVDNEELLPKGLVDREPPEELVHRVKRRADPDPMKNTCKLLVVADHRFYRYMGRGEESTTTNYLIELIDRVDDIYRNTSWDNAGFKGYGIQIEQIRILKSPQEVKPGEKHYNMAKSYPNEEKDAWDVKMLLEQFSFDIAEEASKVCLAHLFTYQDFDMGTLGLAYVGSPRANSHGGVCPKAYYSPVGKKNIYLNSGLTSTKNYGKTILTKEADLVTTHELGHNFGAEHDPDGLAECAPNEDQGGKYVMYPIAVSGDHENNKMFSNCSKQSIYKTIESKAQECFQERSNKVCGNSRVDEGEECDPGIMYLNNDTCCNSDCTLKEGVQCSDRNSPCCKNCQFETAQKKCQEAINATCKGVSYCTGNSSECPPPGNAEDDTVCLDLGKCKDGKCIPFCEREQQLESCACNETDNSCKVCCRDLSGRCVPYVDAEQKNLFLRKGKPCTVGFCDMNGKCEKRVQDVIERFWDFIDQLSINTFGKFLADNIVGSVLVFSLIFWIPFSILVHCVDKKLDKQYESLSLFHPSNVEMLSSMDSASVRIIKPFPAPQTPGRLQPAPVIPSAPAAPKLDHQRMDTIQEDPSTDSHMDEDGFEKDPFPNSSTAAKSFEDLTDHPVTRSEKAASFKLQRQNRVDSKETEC
# [3] = target: T2, Disintegrin and metalloproteinase domain-containing protein 9 (Homo sapiens, UniProt Q13443); assay: Inhibition of the heparin binding epidermal growth factor (HB-EGF) release from fibrosarcoma HT1080 transfectants expressing […] (AP) tagged HB-EGF stimulated by 12-O-tetradecanoylphorbol 13-acetate(TPA).
# T2 sequence (Q13443 whole entry): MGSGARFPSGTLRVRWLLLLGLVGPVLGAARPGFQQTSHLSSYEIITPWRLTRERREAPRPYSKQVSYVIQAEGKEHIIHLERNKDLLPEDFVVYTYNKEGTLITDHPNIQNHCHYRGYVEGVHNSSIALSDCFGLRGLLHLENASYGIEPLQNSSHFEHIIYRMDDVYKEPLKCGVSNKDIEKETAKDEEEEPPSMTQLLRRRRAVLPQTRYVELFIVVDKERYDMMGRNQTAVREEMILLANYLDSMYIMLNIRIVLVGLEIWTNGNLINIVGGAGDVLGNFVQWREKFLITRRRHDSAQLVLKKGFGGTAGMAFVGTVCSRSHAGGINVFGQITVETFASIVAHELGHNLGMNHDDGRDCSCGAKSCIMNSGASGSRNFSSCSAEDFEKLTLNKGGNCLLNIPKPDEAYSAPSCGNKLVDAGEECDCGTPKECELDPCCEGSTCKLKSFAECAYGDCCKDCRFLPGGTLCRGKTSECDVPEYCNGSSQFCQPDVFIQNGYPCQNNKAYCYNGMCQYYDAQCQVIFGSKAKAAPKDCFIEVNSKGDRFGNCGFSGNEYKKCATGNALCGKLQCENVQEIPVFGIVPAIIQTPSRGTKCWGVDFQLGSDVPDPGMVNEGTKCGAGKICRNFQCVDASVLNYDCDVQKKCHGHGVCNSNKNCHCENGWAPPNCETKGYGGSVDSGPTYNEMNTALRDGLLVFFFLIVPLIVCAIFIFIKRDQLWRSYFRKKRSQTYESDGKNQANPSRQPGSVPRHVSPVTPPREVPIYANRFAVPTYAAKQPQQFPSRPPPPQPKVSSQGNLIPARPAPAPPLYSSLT
# Outline: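 HT-1080 transfectants in MEM/10% FCS seeded at 2 × 10⁵ cells/well, grown 24 h, PBS-washed, preincubated 30 min with compound in MEM containing 1% DMSO. Stimulated with TPA (60 nM) for 60 min. Supernatant heated 10 min at 65 °C to kill endogenous phosphatases, then incubated 2 h with p-nitrophenyl phosphate (1 mg/mL) in 1 M diethanolamine, pH 9.8; A405. IC50 from a concentration series.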
smiles,measurement,setting,value
COc1ccc(P(=O)(OCCc2ccccn2)N2Cc3ccccc3CC2C(=O)NO)cc1 (configuration not stated),Ki,Interstitial collagenase,3.14 nM
same,Ki,Stromelysin-1,6.41 nM
same,Ki,[1],3.42 nM
same,Ki,[2],120 nM
same,IC50,[3],180 nM
CCOP(=O)(c1ccc(OC)cc1)N1Cc2[nH]c3ccccc3c2CC1C(=O)NO (configuration not stated),Ki,Interstitial collagenase,2.02 nM
same,Ki,Stromelysin-1,2.04 nM
same,Ki,[1],1.13 nM
same,Ki,[2],2.2 nM
same,IC50,[3],800 nM
CCOP(=O)(CCc1ccccc1)N1Cc2ccccc2CC1C(=O)NO (configuration not stated),Ki,Interstitial collagenase,20.8 nM
same,Ki,Stromelysin-1,11.6 nM
same,Ki,[1],38.3 nM
same,Ki,[2],14.2 nM
same,IC50,[3],700 nM
CCO[P@@](=O)(c1ccc(OC)cc1)N1Cc2ccccc2CC1C(=O)NO (some centres not stated),Ki,Interstitial collagenase,4.58 nM
same,Ki,Stromelysin-1,5.2 nM
same,Ki,[1],5.05 nM
same,Ki,[2],7.15 nM
same,IC50,[3],230 nM
CCOP(=O)(c1ccc(OC)cc1)N1CCN(C(=O)OCc2ccccc2)CC1C(=O)NO (configuration not stated),Ki,Interstitial collagenase,20.1 nM
same,Ki,Stromelysin-1,14.9 nM
same,Ki,[1],5.2 nM
same,Ki,[2],7.99 nM
same,IC50,[3],430 nM
CCOP(=O)(c1ccncc1)N1Cc2ccccc2CC1C(=O)NO (configuration not stated),Ki,Interstitial collagenase,17.4 nM
same,Ki,Stromelysin-1,190 nM
same,Ki,[1],278 nM
same,Ki,[2],777 nM
same,IC50,[3],2600 nM
CCOP(=O)(c1ccc(N)cc1)N1Cc2ccccc2CC1C(=O)NO (configuration not stated),Ki,Interstitial collagenase,58.8 nM
same,Ki,Stromelysin-1,162 nM
same,Ki,[1],95.6 nM
same,Ki,[2],75.8 nM
same,IC50,[3],660 nM
CCOP(=O)(c1ccc(F)cc1)N1Cc2ccccc2CC1C(=O)NO (configuration not stated),Ki,Interstitial collagenase,0.97 nM
same,Ki,Stromelysin-1,64.4 nM
same,Ki,[1],51.9 nM
same,IC50,[3],300 nM
CCOP(=O)(/C=C/c1ccccc1)N1Cc2ccccc2CC1C(=O)NO (configuration not stated),Ki,Interstitial collagenase,160 nM
same,Ki,Stromelysin-1,29.7 nM
same,Ki,[1],88.8 nM
same,Ki,[2],37.4 nM
same,IC50,[3],910 nM
CCO[P@@](=O)(c1ccc(OC)cc1)N1Cc2ccccc2C[C@H]1C(=O)NO,Ki,Interstitial collagenase,759 nM
same,Ki,Stromelysin-1,> 650 nM
same,Ki,[1],349 nM
same,Ki,[2],> 780 nM
same,IC50,[3],> 10000 nM
CCOP(=O)(c1ccc(OC)cc1)N1Cc2ccsc2CC1C(=O)NO (configuration not stated),Ki,Interstitial collagenase,4.1 nM
same,Ki,Stromelysin-1,5.2 nM
same,Ki,[1],3.8 nM
same,Ki,[2],6.45 nM
same,IC50,[3],520 nM
CCCCOP(=O)(c1ccc(OC)cc1)N1Cc2ccccc2CC1C(=O)NO (configuration not stated),Ki,Interstitial collagenase,5.39 nM
same,Ki,Stromelysin-1,24 nM
same,Ki,[1],9.12 nM
same,IC50,[3],810 nM
CCOP(=O)(c1ccc(OC)cc1)N1Cc2cc(N)ccc2CC1C(=O)NO (configuration not stated),Ki,Interstitial collagenase,10.7 nM
same,Ki,Stromelysin-1,12.3 nM
same,Ki,[1],11 nM
same,Ki,[2],37.4 nM
same,IC50,[3],190 nM
CCOP(=O)(c1ccc(Oc2ccc(N)cc2)cc1)N1Cc2ccccc2CC1C(=O)NO (configuration not stated),Ki,Interstitial collagenase,6.5 nM
same,Ki,Stromelysin-1,0.5 nM
same,Ki,[1],0.1 nM
same,Ki,[2],21.7 nM
same,IC50,[3],1670 nM
CCOP(=O)(c1cccs1)N1Cc2ccccc2CC1C(=O)NO (configuration not stated),Ki,Interstitial collagenase,18.7 nM
same,Ki,Stromelysin-1,67 nM
same,Ki,[1],59.2 nM
same,Ki,[2],59.6 nM
same,IC50,[3],890 nM
COc1ccc(P(=O)(OCCc2ccccc2)N2Cc3ccccc3CC2C(=O)NO)cc1 (configuration not stated),Ki,Interstitial collagenase,4.43 nM
same,Ki,Stromelysin-1,8.15 nM
same,Ki,[1],5.22 nM
same,Ki,[2],42.2 nM
same,IC50,[3],3110 nM
CCO[P@](=O)(c1ccc(OC)cc1)N1Cc2ccccc2C[C@H]1C(=O)NO,Ki,Interstitial collagenase,> 850 nM
same,Ki,Stromelysin-1,> 650 nM
same,Ki,[1],> 800 nM
same,Ki,[2],> 780 nM
same,IC50,[3],> 10000 nM
CCOCCOc1ccc(P(=O)(OCC)N2Cc3ccccc3CC2C(=O)NO)cc1 (configuration not stated),Ki,Interstitial collagenase,> 850 nM
same,Ki,Stromelysin-1,29.6 nM
same,Ki,[1],14.2 nM
same,Ki,[2],2.98 nM
same,IC50,[3],70 nM
CCCCCCOP(=O)(c1ccc(OC)cc1)N1Cc2ccccc2CC1C(=O)NO (configuration not stated),Ki,Interstitial collagenase,10.9 nM
same,Ki,Stromelysin-1,5.19 nM
same,Ki,[1],6.57 nM
same,Ki,[2],32.7 nM
same,IC50,[3],1600 nM
COc1ccc(P(=O)(OC)N2Cc3ccccc3CC2C(=O)NO)cc1 (configuration not stated),Ki,Interstitial collagenase,3.64 nM
same,Ki,Stromelysin-1,2.95 nM
same,Ki,[1],2.03 nM
same,Ki,[2],8.92 nM
same,IC50,[3],70 nM
COc1ccc(P(=O)(OCCc2ccc(-c3ccccc3)cc2)N2Cc3ccccc3CC2C(=O)NO)cc1 (configuration not stated),Ki,Interstitial collagenase,7.33 nM
same,Ki,Stromelysin-1,12.8 nM
same,Ki,[1],6.47 nM
same,Ki,[2],90.2 nM
same,IC50,[3],3560 nM
CCOP(=O)(c1ccc(C)cc1)N1Cc2ccccc2CC1C(=O)NO (configuration not stated),Ki,Interstitial collagenase,4.9 nM
same,Ki,Stromelysin-1,72.9 nM
same,Ki,[1],41.8 nM
same,Ki,[2],500 nM
same,IC50,[3],1890 nM
CCOP(=O)(c1ccc(-c2ccccc2)cc1)N1Cc2ccccc2CC1C(=O)NO (configuration not stated),Ki,Interstitial collagenase,9.65 nM
same,Ki,Stromelysin-1,4.36 nM
same,Ki,[1],0.31 nM
same,Ki,[2],50 nM
same,IC50,[3],1960 nM
CCOP(=O)(c1ccc(Oc2ccncc2)cc1)N1Cc2ccccc2CC1C(=O)NO (configuration not stated),Ki,Interstitial collagenase,39.8 nM
same,Ki,Stromelysin-1,4.85 nM
same,Ki,[1],0.6 nM
same,Ki,[2],13.8 nM
same,IC50,[3],660 nM
CCO[P@](=O)(c1ccc(OC)cc1)N1Cc2ccccc2CC1C(=O)NO (some centres not stated),Ki,Interstitial collagenase,> 850 nM
same,Ki,Stromelysin-1,> 650 nM
same,Ki,[1],> 800 nM
same,Ki,[2],> 780 nM
same,IC50,[3],> 10000 nM
CCOP(=O)(c1ccccc1)N1Cc2ccccc2CC1C(=O)NO (configuration not stated),Ki,Interstitial collagenase,11.4 nM
same,Ki,Stromelysin-1,34.9 nM
same,Ki,[1],42.7 nM
same,Ki,[2],11.2 nM
same,IC50,[3],370 nM
CCOP(=O)(c1ccc(OC)cc1)N1CCCC1C(=O)NO (configuration not stated),Ki,Interstitial collagenase,> 850 nM
same,Ki,Stromelysin-1,527 nM
same,Ki,[1],316 nM
same,Ki,[2],> 780 nM
same,IC50,[3],> 10000 nM
CCOP(=O)(c1ccc(OC)cc1)N1Cc2nccnc2CC1C(=O)NO (configuration not stated),Ki,Interstitial collagenase,7.8 nM
same,Ki,Stromelysin-1,10.7 nM
same,Ki,[1],7 nM
same,Ki,[2],13.7 nM
same,IC50,[3],560 nM
CCOP(=O)(c1cccc(F)c1)N1Cc2ccccc2CC1C(=O)NO (configuration not stated),Ki,Interstitial collagenase,27.1 nM
same,Ki,Stromelysin-1,51.4 nM
same,Ki,[1],80.1 nM
same,Ki,[2],22.8 nM
same,IC50,[3],830 nM
CCOP(=O)(c1ccc(Oc2ccccc2)cc1)N1Cc2ccccc2CC1C(=O)NO (configuration not stated),Ki,Interstitial collagenase,1.81 nM
same,Ki,Stromelysin-1,0.53 nM
same,Ki,[1],0.08 nM
same,Ki,[2],7.89 nM
same,IC50,[3],260 nM
CCOCCOP(=O)(c1ccc(OC)cc1)N1Cc2ccccc2CC1C(=O)NO (configuration not stated),Ki,Interstitial collagenase,6.75 nM
same,Ki,Stromelysin-1,5.43 nM
same,Ki,[1],6.36 nM
same,Ki,[2],18.9 nM
same,IC50,[3],510 nM
COc1ccc(P(=O)(OCC2CCCCC2)N2Cc3ccccc3CC2C(=O)NO)cc1 (configuration not stated),Ki,Interstitial collagenase,6.67 nM
same,Ki,Stromelysin-1,2.43 nM
same,Ki,[1],4.56 nM
same,Ki,[2],15.5 nM
same,IC50,[3],1340 nM
COc1ccc(P(=O)(OC(C)C)N2Cc3ccccc3CC2C(=O)NO)cc1 (configuration not stated),Ki,Interstitial collagenase,17.8 nM
same,Ki,Stromelysin-1,24.4 nM
same,Ki,[1],23.2 nM
same,IC50,[3],2240 nM
CCN(CC)CCOP(=O)(c1ccc(OC)cc1)N1Cc2ccccc2CC1C(=O)NO (configuration not stated),Ki,Interstitial collagenase,10.7 nM
same,Ki,Stromelysin-1,82.4 nM
same,Ki,[1],16.7 nM
same,Ki,[2],33.2 nM
same,IC50,[3],1140 nM
CCOP(=O)(c1ccccc1F)N1Cc2ccccc2CC1C(=O)NO (configuration not stated),Ki,Interstitial collagenase,24 nM
same,Ki,Stromelysin-1,47.8 nM
same,Ki,[1],32.1 nM
same,Ki,[2],73.6 nM
same,IC50,[3],1060 nM
